# Active and inactive are the calls of the source. The calls are words filed in the database; no cut-off is given here.
# Tests used:
# [1] = system: Candida albicans; experiment: Antifungal activity against Candida albicans SN152 assessed as zone inhibition at 25 ug incubated for 24 hrs by disk diffusion method; type: functional, organism-based
# How it was run: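 Strains were streaked on YPD agar and grown at 30 °C: 24 h for parental SN152, 48 h for the erg11ΔΔ erg3ΔΔ mutant. Colonies were suspended in PBS and adjusted to OD 0.02 (SN152) or 0.03 (mutant), then spread on Casitone plates. A 6-mm disk loaded with 25 µg compound was placed centrally. Plates were incubated at 30 °C and photographed after 24 h.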
# [2] = system: Candida albicans; experiment: Antifungal activity against ERG11/ERG3 knocked out Candida albicans SN152 assessed as zone of inhibition at 25 ug […] by disk diffusion method; type: functional, organism-based
# [3] = system: Candida albicans; experiment: Antifungal activity against Candida albicans ATCC 90028 assessed as reduction in fungal cell growth incubated for 24 hrs by MTT based broth double dilution method; type: functional; settings: ATCC 90028, 24 h
# How it was run: (§1)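 Broth double-dilution in Casitone broth. Starter cultures were grown 24 or 48 h at 37 °C, 5% CO₂, diluted 1:100, and added to serial two-fold dilutions at 64 to 0.007 µg/mL. Final inoculum was 5 x 10^4 to 5 x 10^5 CFU/mL; DMSO was 0.0012–1.3%. Plates were incubated at 37 °C, 5% CO₂, then MTT was added for 2 h. MIC followed CLSI M27-A3. Triplicates, two independent experiments.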
# [4] = system: Candida albicans; experiment: Antifungal activity against Candida albicans P-87 assessed as reduction in fungal cell growth incubated for 24 hrs by MTT based broth double dilution method; type: functional; settings: P-87, 24 h; how it was run: as §1
# [5] = system: Candida albicans; experiment: Antifungal activity against Candida albicans SN152 assessed as reduction in fungal cell growth incubated for 24 hrs by MTT based broth double dilution method; type: functional; settings: SN152, 24 h; how it was run: as §1
# [6] = system: Nakaseomyces glabratus; experiment: Antifungal activity against Candida glabrata ATCC 66032 assessed as reduction in fungal cell growth incubated for 24 hrs by MTT based broth double dilution method; type: functional; settings: ATCC 66032, 24 h; how it was run: as §1
# [7] = system: Nakaseomyces glabratus; experiment: Antifungal activity against Candida glabrata ATCC 2001 assessed as reduction in fungal cell growth incubated for 24 hrs by MTT based broth double dilution method; type: functional; settings: ATCC 2001, 24 h; how it was run: as §1
# [8] = system: Nakaseomyces glabratus; experiment: Antifungal activity against Candida glabrata 192 assessed as reduction in fungal cell growth incubated for 24 hrs by MTT based broth double dilution method; type: functional; settings: Nakaseomyces glabratus, 192, 24 h; how it was run: as §1
# [9] = system: Candida parapsilosis; experiment: Antifungal activity against Candida parapsilosis ATCC 90018 assessed as reduction in fungal cell growth incubated for 24 hrs by MTT based broth double dilution method; type: functional; settings: Lodderomyces parapsilosis, ATCC 90018, 24 h; how it was run: as §1
# [10] = system: Candida parapsilosis; experiment: Antifungal activity against Candida parapsilosis ATCC 22019 assessed as reduction in fungal cell growth incubated for 24 hrs by MTT based broth double dilution method; type: functional; settings: Lodderomyces parapsilosis, ATCC 22019, 24 h; how it was run: as §1
# [11] = system: Meyerozyma guilliermondii; experiment: Antifungal activity against Candida guilliermondii T-47 assessed as reduction in fungal cell growth incubated for 24 hrs by MTT based broth double dilution method; type: functional; settings: T-47, 24 h; how it was run: as §1
# [12] = system: Candida dubliniensis; experiment: Antifungal activity against Candida dubliniensis T-99 assessed as reduction in fungal cell growth incubated for 24 hrs by MTT based broth double dilution method; type: functional; settings: T-99, 24 h; how it was run: as §1
# [13] = system: Candida albicans; experiment: Antifungal activity against Candida albicans ATCC 90028 assessed as reduction in fungal cell growth incubated for 48 hrs by MTT based broth double dilution method; type: functional; settings: ATCC 90028, 48 h; how it was run: as §1
# [14] = system: Candida albicans; experiment: Antifungal activity against Candida albicans SN152 assessed as reduction in fungal cell growth incubated for 48 hrs by MTT based broth double dilution method; type: functional; settings: SN152, 48 h; how it was run: as §1
# [15] = system: Nakaseomyces glabratus; experiment: Antifungal activity against Candida glabrata ATCC 66032 assessed as reduction in fungal cell growth incubated for 48 hrs by MTT based broth double dilution method; type: functional; settings: ATCC 66032, 48 h; how it was run: as §1
# [16] = system: Nakaseomyces glabratus; experiment: Antifungal activity against Candida glabrata 192 assessed as reduction in fungal cell growth incubated for 48 hrs by MTT based broth double dilution method; type: functional; settings: Nakaseomyces glabratus, 192, 48 h; how it was run: as §1
# [17] = molecular target: Cytochrome P450 3A4 (Homo sapiens, UniProt P08684); experiment: Inhibition of recombinant human CYP3A4 using Luciferin-PPXE as substrate preincubated for 10 mins followed by NADPH addition measured after 15 mins by luminometric method; type: ADME
# How it was run: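 P450-Glo luminescent assay, Luciferin-PPXE substrate. Compound was mixed with membranes containing recombinant human CYP3A4; controls were vehicle with membranes lacking CYP3A4. After 10 min preincubation at 37 °C, NADPH regeneration reagent was added and the mixture kept 15 min at 37 °C. Luciferin detection reagent stopped the reaction; after 20 min at room temperature, luminescence was read. Duplicates.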
# [18] = system: HepG2; experiment: Cytotoxicity against human HepG2 cells assessed as reduction in cell viability at 5 to 50 uM incubated for 24 hrs by XTT assay; type: cell-based; settings: hepg2, 24 h
# How it was run: (§2)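 HEK-293T were grown in DMEM with 10% FBS; HepG2 in RPMI with 15% FBS; both at 37 °C, 5% CO₂. Cells (4000 HepG2 or 7000 HEK-293T per well) were seeded on poly-D-lysine wells. After 24 h the medium was renewed and compounds added at 5–50 µM from 1 mM stocks in 10% DMSO/0.3% Tween/PBS. After 24 h more, XTT was added for 2 h at 37 °C; absorbance was read at 475 nm against 660 nm reference.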
# [19] = system: HEK-293T; experiment: Cytotoxicity against human HEK293T cells assessed as reduction in cell viability at 5 to 50 uM incubated for 24 hrs by XTT assay; type: cell-based; how it was run: as §2
# [20] = Cytotoxicity against human HepG2 cells assessed as reduction in cell viability at 5 to 50 uM incubated for 24 hrs by XTT assay relative to control; type: cell-based; settings: read-out: INH
# How it was run: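 HepG2 cells were maintained in RPMI with 15% FBS, 1% NEAA, 1% pyruvate and pen-strep-nystatin at 37 °C and 5% CO2. 4000 cells/well were plated on poly-D-lysine coating and given fresh medium after 24 h. Compounds were dosed at 5–50 µM from 1 mM stocks in 10% DMSO/0.3% Tween/PBS and incubated 24 h. Viability was read by XTT (2 h, 37 °C) at 475 nm against 660 nm.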
# [21] = Cytotoxicity against human HEK293T cells assessed as reduction in cell viability at 5 to 50 uM incubated for 24 hrs by XTT assay relative to control; type: cell-based, HEK-293T; settings: HEK293T cells, read-out: INH
# How it was run: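 HEK-293T cells were grown in DMEM with 10% FBS, 1% NEAA, 1% pyruvate and pen-strep-nystatin at 37 °C and 5% CO2. 7000 cells/well were seeded on poly-D-lysine-coated wells. After 24 h the medium was renewed and compounds were added at 5–50 µM from 1 mM stocks in 10% DMSO/0.3% Tween/PBS. After 24 h, XTT was added for 2 h at 37 °C, with absorbance read at 475 nm (reference 660 nm).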
# Chain of Cytochrome P450 3A4 (P08684 whole entry): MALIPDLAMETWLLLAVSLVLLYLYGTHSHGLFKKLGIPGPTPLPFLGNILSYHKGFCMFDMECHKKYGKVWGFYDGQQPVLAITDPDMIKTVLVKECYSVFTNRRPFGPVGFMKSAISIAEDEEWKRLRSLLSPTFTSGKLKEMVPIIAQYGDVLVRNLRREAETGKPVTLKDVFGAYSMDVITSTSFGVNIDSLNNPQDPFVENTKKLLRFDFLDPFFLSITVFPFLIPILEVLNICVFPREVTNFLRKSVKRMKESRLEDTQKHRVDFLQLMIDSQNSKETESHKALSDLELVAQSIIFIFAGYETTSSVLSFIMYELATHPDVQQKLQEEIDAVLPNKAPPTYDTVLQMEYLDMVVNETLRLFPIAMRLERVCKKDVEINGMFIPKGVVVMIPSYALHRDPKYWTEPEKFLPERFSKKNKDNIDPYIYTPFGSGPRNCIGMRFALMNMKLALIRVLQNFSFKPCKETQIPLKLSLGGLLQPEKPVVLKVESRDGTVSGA
SMILES,inhibition zone (IZ) [1],inhibition zone (IZ) [2],MIC [3] [µg/mL],MIC [4] [µg/mL],MIC [5] [µg/mL],MIC [6] [µg/mL],MIC [7] [µg/mL],MIC [8] [µg/mL],MIC [9] [µg/mL],MIC [10] [µg/mL],MIC [11] [µg/mL],MIC [12] [µg/mL],MIC [13] [µg/mL],MIC [14] [µg/mL],MIC [15] [µg/mL],MIC [16] [µg/mL],Activity [18],Activity [19],"cytotoxicity at 24 h, up to 50 µM [20] [%]","cytotoxicity at 24 h, up to 50 µM [21] [%]",also measured
CCN(CC)c1ccc2cc(C(=O)NCC(O)(Cn3cncn3)c3ccc(Cl)cc3Cl)c(=O)oc2c1 (racemic),Active,inactive,0.03,0.03,0.03,4,16,4,0.06,0.5,0.25,0.5,0.06,0.06,> 64,> 64,Non-Toxic,Non-Toxic,< 40,< 40,IC50 [17]: 0.351 µM
OC(Cn1cncn1)(Cn1cncn1)c1ccc(F)cc1F [FLUCONAZOLE],Active,inactive,0.5,0.25,0.25,64,64,8,1,2,4,4,0.5,1,> 64,8,Non-Toxic,Non-Toxic,< 40,< 40,–

# — ChEMBL document CHEMBL4351026, “Antifungal activity, mode of action variability, and subcellular distribution of coumarin-based antifungal azoles” (Eur J Med Chem, 2019)
